Data set [1] concerns Mus musculus. The data set can be described thus: Anticonvulsant activity in mouse at 300 mg/kg, ip. The data set is classed as functional, organism-based. Set-up: dose 300 mg/kg. A digest of the protocol: (§1)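 Phase I screen: intraperitoneal injection into mice as suspension in 0.5% methylcellulose at 30, 100 and 300 mg/kg; MES, subcutaneous pentylenetetrazole and rota-rod minimal motor impairment assessed at 0.5 h and 4 h after dosing (2 h also reported for some MES readings). Value is minimum dose showing activity or toxicity.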

Data set [2] can be described thus: Lipophilicity, log kw of compound by RP-HPLC. Format: physicochemical. A digest of the protocol:
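RP-HPLC on end-capped C18 column, acetonitrile-containing mobile phase at several concentrations; uracil as unretained marker for dead volume; UV detection at 214 nm, room temperature; three measurement sets averaged; log kw obtained by extrapolation of linear log k versus organic modifier fraction (log k = log kw − Sφ).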

Data set [3] concerns Mus musculus. The data set is described as follows: Neurotoxicity in ip dosed mouse after 4 hrs by rotarod test. Conditions: in vivo. Format: toxicity, organism-based. A digest of the protocol: as §1
In general terms: The rotarod test checks motor coordination on a turning rod.

Data set [4] relates to Mus musculus. The data set is described as follows: Anticonvulsant activity in ip dosed mouse after 2 hrs by maximal electroshock test. Format: functional. A digest of the protocol: as §1
(In the maximal electroshock model the usual endpoint is tonic extension of the hind limbs.)

In data set [5] the test system is Mus musculus. The data set can be described thus: Anticonvulsant activity in ip dosed mouse after 4 hrs by maximal electroshock test. The data set is classed as functional. A digest of the protocol:
as §1

Data set [6] relates to Mus musculus. The data set is described as follows: Neurotoxicity in ip dosed mouse after 0.5 hrs by rotarod test. The data set is classed as toxicity, organism-based. The following applies: in vivo. A digest of the protocol:
as §1

Data set [7] relates to Rattus norvegicus. The data set is described as follows: Neurotoxicity in rat at 30 mg/kg, po after 1 hr by rotarod test. Also noted: dose 30 mg/kg, route oral. The data set is classed as toxicity, organism-based. Conditions: in vivo. A digest of the protocol: (§2)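 Phase VIa: oral administration to rats, four animals, fixed 30 mg/kg; MES protection and rota-rod neurotoxicity read at 0.25, 0.5, 1, 2 and 4 h post dose. Reported as number of animals protected (or showing toxicity) over number tested.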

The test system of data set [8] is Rattus norvegicus. The data set is described as follows: Neurotoxicity in rat at 30 mg/kg, po after 0.5 hrs by rotarod test. Format: toxicity, organism-based. Set-up: dose 30 mg/kg, route oral. The following applies: in vivo. A digest of the protocol:
as §2

Data set [9] deals with Rattus norvegicus. The data set can be described thus: Neurotoxicity in rat at 30 mg/kg, po after 0.25 hrs by rotarod test. Conditions: in vivo. The data set is classed as toxicity, organism-based. Also noted: dose 30 mg/kg, route oral. A digest of the protocol: as §2
The subject of data set [10] is Rattus norvegicus. The data set is described as follows: Neurotoxicity in rat at 30 mg/kg, po after 4 hrs by rotarod test. Format: toxicity, organism-based. Set-up: dose 30 mg/kg, route oral. Conditions: in vivo. A digest of the protocol: as §2
Data set [11] concerns Mus musculus. The data set is described as follows: Anticonvulsant activity in ip dosed mouse after 0.5 hrs by subcutaneous pentylenetetrazole test. Format: functional. A digest of the protocol: as §1
Data set [12] relates to Rattus norvegicus. The data set is described as follows: Neurotoxicity in rat at 30 mg/kg, po after 2 hrs by rotarod test. The data set is classed as toxicity, organism-based. Also noted: dose 30 mg/kg, route oral. The following applies: in vivo. A digest of the protocol:
as §2

The test system of data set [13] is Mus musculus. The data set can be described thus: Anticonvulsant activity in ip dosed mouse after 0.5 hrs by maximal electroshock test. The data set is classed as functional. A digest of the protocol:
as §1

For data set [14], the species on record is Rattus norvegicus. The data set is described as follows: Displacement of [3H]muscimol from GABAA receptor in rat brain cortex. The data set is classed as tissue-based. A digest of the protocol: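 Rat brain membranes washed repeatedly in ice-cold 50 mM Tris-HCl pH 7.4, stored at −20 °C at least 18 h; incubated 10 min at 0 °C with 3 nM [3H]muscimol (stock) and eight test concentrations 10^-11–10^-4 M; nonspecific binding with GABA; filtration, scintillation counting, duplicates, iterative curve fitting.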
(In general: Displacement assays read how much labelled ligand stays bound in the presence of the test substance.)

The subject of data set [15] is Mus musculus. The data set is described as follows: Anticonvulsant activity in ip dosed mouse after 4 hrs by subcutaneous pentylenetetrazole test. The data set is classed as functional. A digest of the protocol: as §1
Data set [16] relates to Mus musculus. The data set can be described thus: Anticonvulsant activity in mouse at 100 mg/kg, ip. The data set is classed as functional, organism-based. Also noted: dose 100 mg/kg. A digest of the protocol:
as §1

Data set [17] concerns Rattus norvegicus. The data set can be described thus: Anticonvulsant activity in po dosed rat after 2 hrs by maximal electroshock test. The data set is classed as functional. A digest of the protocol:
(§3)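 Phase II quantification in rats after oral dosing: median effective dose in MES and scPTZ seizure tests determined at the previously estimated time of peak effect, 2 h.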

For data set [18], the system named is Rattus norvegicus. The data set can be described thus: Anticonvulsant activity in po dosed rat after 2 hrs by subcutaneous pentylenetetrazole test. The data set is classed as functional. A digest of the protocol:
as §3

Data set [19] has as its system Mus musculus. The data set can be described thus: Toxicity in mouse at 30 mg/kg, ip. Format: organism-based. Set-up: dose 30 mg/kg, route intraperitoneal. The following applies: in vivo. A digest of the protocol:
as §1

Results on 13 molecules are retold here after ChEMBL document CHEMBL1149755, “Synthesis, physicochemical and anticonvulsant properties of new N-phenylamino derivatives of 2-azaspiro[4.4]nonane- and [4.5]decane-1,3-diones: part V” (Eur J Med Chem, 2008).

The ED50 is the dose at which the effect has come halfway, by size or by number of responders. A high value points to weaker potency.

Activity calls are given as the source filed them. The rule behind the calls is not given here. Where only a bound is given, the exact number is not on record here.

Turning to `O=C1CC(C2CCCCC2)C(=O)N1Nc1ccc(Cl)cc1Cl` (stereo unspecified), the result in the data set on Mus musculus [1] was inactive. In addition, the logKw in [2] is listed as 2.896.

Take `CC1CCCCC12CC(=O)N(Nc1ccc(Br)cc1)C2=O` (stereo unspecified): the Activity with Mus musculus [3] was 300 mg/kg; in the data set with Mus musculus [4] it was 100 mg/kg; with Mus musculus [5], 300 mg/kg. Also, in the data set on Mus musculus [1], the result was Active. For the same molecule, the logKw in data set [2] worked out at 2.561.

`O=C1CC2(CCCCC2)C(=O)N1Nc1ccccc1Cl`: in the data set with Mus musculus [1], the outcome was inactive. In [2], the logKw amounted to 2.322.

On to `CC1CCCCC12CC(=O)N(Nc1ccccc1Cl)C2=O` (stereo unspecified), for which, in the data set with Mus musculus [1], the result was inactive. The same molecule came in with a logKw in [2] of 2.515. In the data set with Mus musculus [6], this molecule displayed a Minimum neurotoxic dose of 100 mg/kg.

In the case of `O=C1CC2(CCCC2)C(=O)N1Nc1ccccc1Cl`, the Activity result in the data set with Rattus norvegicus [7] was “Non-toxic”; with Rattus norvegicus [8], “Non-toxic”; in the data set with Rattus norvegicus [9], “Non-toxic”; with Rattus norvegicus [10], “Non-toxic”; in the data set with Mus musculus [11], 300 mg/kg; in the data set with Rattus norvegicus [12], “Non-toxic”. Further, the Activity in the data set with Mus musculus [13] amounted to 300 mg/kg. In the data set with Mus musculus [1], the result was Active. Moreover, in [2], the logKw is 2.095.

`O=C1CC2(CCCC2)C(=O)N1Nc1ccc(Br)cc1`: in the data set on Mus musculus [1], the result was Active. The Activity with Mus musculus [4] came to 100 mg/kg; with Mus musculus [5], 300 mg/kg; with Mus musculus [11], 300 mg/kg. Further, the logKw in [2] worked out at 2.115. Also, the result in the data set listed under Rattus norvegicus [14] was inactive. In the data set with Mus musculus [6], the Minimum neurotoxic dose came out at 100 mg/kg.

Consider `CC1CCCCC12CC(=O)N(Nc1ccc(Cl)cc1Cl)C2=O` (stereo unspecified), for which the result in the data set with Mus musculus [1] was Active. The molecule further came in with a logKw in data set [2] of 2.847. Moreover, the Activity in the data set on Mus musculus [5] and in the data set on Mus musculus [11] was 300 mg/kg each time.

Turning to `O=C1CC2(CCCCC2)C(=O)N1Nc1ccc(Cl)cc1Cl`, the Activity result in the data set with Rattus norvegicus [7] was “Non-toxic”; with Mus musculus [15] it was 300 mg/kg; with Mus musculus [5], 100 mg/kg; with Rattus norvegicus [8], “Non-toxic”; with Rattus norvegicus [9], “Non-toxic”; in the data set with Rattus norvegicus [10] it was “Non-toxic”. The Activity entry in the data set on Rattus norvegicus [12] is “Non-toxic”. The molecule further returned a logKw in data set [2] of 2.634. The outcome in the data set listed under Rattus norvegicus [14] was inactive. Also, in the data set with Mus musculus [16], the outcome was Active.

With `CC1CCC2(CC1)CC(=O)N(Nc1ccc(Cl)cc1Cl)C2=O` (stereo unspecified), the Activity with Mus musculus [3] was 100 mg/kg. Also, the result in the data set with Mus musculus [1] was inactive. This molecule returned a logKw in [2] of 2.977. The same molecule showed a Minimum neurotoxic dose in the data set with Mus musculus [6] of 100 mg/kg.

With `O=C1CC2(CCCC2)C(=O)N1Nc1ccc(Cl)cc1Cl`, the Activity result with Rattus norvegicus [7] was “Non-toxic”; in the data set on Mus musculus [5], 300 mg/kg; with Rattus norvegicus [8] it was “Non-toxic”; in the data set with Rattus norvegicus [9] it was “Non-toxic”; in the data set with Rattus norvegicus [10] it was “Non-toxic”; with Rattus norvegicus [12], “Non-toxic”. This molecule had an Activity with Mus musculus [13] of 100 mg/kg. Moreover, the ED50 was greater than 180 mg/kg with Rattus norvegicus [17] and greater than 125 mg/kg in the data set on Rattus norvegicus [18]. The TD50 with Rattus norvegicus [17] and in the data set with Rattus norvegicus [18] was greater than 250 mg/kg each time. Further, the logKw in [2] is 2.419. Moreover, the outcome in the data set filed under Rattus norvegicus [14] was inactive. Besides, the Minimum neurotoxic dose in the data set with Mus musculus [6] came out at 300 mg/kg. In addition, the result in the data set with Mus musculus [16] was Active.

Take `CC1CCCC2(CC(=O)N(Nc3ccc(Cl)cc3Cl)C2=O)C1` (stereo unspecified): in the data set on Mus musculus [1], the outcome was inactive. Moreover, the logKw in data set [2] is on record as 2.976.

Turning to `O=C1CC2(CCCCC2)C(=O)N1Nc1ccc(Br)cc1`, the logKw in data set [2] was 2.337. In addition, the Activity with Mus musculus [5] is 100 mg/kg; with Mus musculus [19], “Toxic”. Besides, the outcome in the data set filed under Rattus norvegicus [14] was inactive. In the data set with Mus musculus [6], this molecule came in with a Minimum neurotoxic dose of 30 mg/kg. The outcome in the data set on Mus musculus [16] was Active.

Take `O=C1CC(C2CCCCC2)C(=O)N1Nc1ccccc1Cl` (stereo unspecified): in the data set on Mus musculus [1], the outcome was inactive. In data set [2], the logKw was 2.536.
